Measurements as given in ChEMBL document CHEMBL4265871, “Novel alkylated azoles as potent antifungals” (Eur J Med Chem, 2017).
In brackets after ≈: the same amount, converted by molar mass.

Tests used:
[1] = test system: Candida albicans; assay: Antifungal activity against Candida albicans ATCC 10231 incubated for 48 hrs by modified CLSI M27-A3 protocol based method; type: functional; settings: ATCC 10231, 48 h; for MIC: read-out: MIC100
Procedure, shortened: (§1)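 For C. albicans ATCC 10231, C. krusei ATCC 6258 and C. parapsilosis ATCC 22019, MIC-0 was read, meaning complete growth inhibition. For azole controls, MIC-2 (50% growth inhibition) was reported instead. Caspofungin and voriconazole were tested here; other controls came from earlier work.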

[2] = test system: Candida albicans; assay: Antifungal activity against Candida albicans ATCC 64124 incubated for 48 hrs by modified CLSI M27-A3 protocol based method; type: functional; settings: ATCC 64124, 48 h
[3] = test system: Candida albicans; assay: Antifungal activity against ITC and FLC-susceptible Candida albicans ATCC MYA-2876 incubated for 48 hrs by modified CLSI M27-A3 protocol based method; type: functional; settings: ATCC MYA-2876, 48 h
Procedure, shortened: (§2)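 Because these Candida strains show trailing growth, MIC-2 was read, meaning 50% growth inhibition. Caspofungin and voriconazole were tested here; other controls came from earlier work.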

[4] = test system: Candida albicans; assay: Antifungal activity against ITC and FLC-resistant Candida albicans ATCC MYA-90819 incubated for 48 hrs by modified CLSI M27-A3 protocol based method; type: functional; settings: ATCC MYA-90819, 48 h
[5] = test system: Candida albicans; assay: Antifungal activity against ITC and FLC-susceptible Candida albicans ATCC MYA-2310 incubated for 48 hrs by modified CLSI M27-A3 protocol based method; type: functional; settings: ATCC MYA-2310, 48 h
[6] = test system: Candida albicans; assay: Antifungal activity against ITC and FLC-resistant Candida albicans ATCC 1237 incubated for 48 hrs by modified CLSI M27-A3 protocol based method; type: functional; settings: ATCC 1237, 48 h; procedure, shortened: as §2
[7] = test system: Candida albicans; assay: Antifungal activity against ITC and FLC-resistant Candida albicans ATCC MYA-1003 incubated for 48 hrs by modified CLSI M27-A3 protocol based method; type: functional; settings: ATCC MYA-1003, 48 h; procedure, shortened: as §2
[8] = test system: Nakaseomyces glabratus; assay: Antifungal activity against Candida glabrata ATCC 2001 incubated for 48 hrs by modified CLSI M27-A3 protocol based method; type: functional; settings: ATCC 2001, 48 h
[9] = test system: Pichia kudriavzevii; assay: Antifungal activity against Candida krusei ATCC 6258 incubated for 48 hrs by modified CLSI M27-A3 protocol based method; type: functional; settings: ATCC 6258, 48 h; for MIC: read-out: MIC100; procedure, shortened: as §1
[10] = test system: Candida parapsilosis; assay: Antifungal activity against Candida parapsilosis ATCC 22019 incubated for 48 hrs by modified CLSI M27-A3 protocol based method; type: functional; settings: Lodderomyces parapsilosis, ATCC 22019, 48 h; for MIC: read-out: MIC100; procedure, shortened: as §1
[11] = test system: Aspergillus flavus; assay: Antifungal activity against Aspergillus flavus ATCC MYA-3631 incubated for 48 hrs by CLSI M38-A2 protocol based method; type: functional; settings: ATCC MYA-3631, 48 h; for MIC: read-out: MIC100
[12] = test system: Aspergillus nidulans; assay: Antifungal activity against Aspergillus nidulans ATCC 38163 incubated for 48 hrs by CLSI M38-A2 protocol based method; type: functional; settings: ATCC 38163, 48 h; for MIC: read-out: MIC100
[13] = test system: Aspergillus terreus; assay: Antifungal activity against Aspergillus terreus ATCC MYA-3633 incubated for 48 hrs by CLSI M38-A2 protocol based method; type: functional; settings: ATCC MYA-3633, 48 h; for MIC: read-out: MIC100
[14] = test system: Candida albicans; assay: Antifungal activity against Candida albicans ATCC 10231 at 0.5 to 4 times MIC incubated for 3 to 24 hrs by time kill assay

In the case of CCCCCC(O)(Cn1cncn1)c1cccc(F)c1 (stereo not drawn), the MIC [1] is reported as over 113 µM, the MIC50 [2] is reported as over 113 µM and the MIC50 [3] is reported as 14.1 µM (≈ 3.91 µg/mL). For the same compound, the MIC50 [4] was 14.1 µM (≈ 3.91 µg/mL), the MIC50 [5] was 14.1 µM (≈ 3.91 µg/mL) and the MIC50 [6] was 14.1 µM (≈ 3.91 µg/mL). The MIC50 [7] was over 113 µM, the MIC50 [8] was 28.1 µM (≈ 7.79 µg/mL) and the MIC [9] was 14.1 µM (≈ 3.91 µg/mL). It also gave an MIC [10] of 14.1 µM (≈ 3.91 µg/mL), an MIC [11] of at least 113 µM and an MIC [12] of 0.87 µM (≈ 0.241 µg/mL). The MIC [13] was 14.1 µM (≈ 3.91 µg/mL).

CCCCCCCCCCCCC(O)(Cn1cncn1)c1ccc(F)cc1F (stereo not drawn) showed an MIC [1] of over 79.5 µM, an MIC50 [2] of over 79.5 µM and an MIC50 [3] of 19.8 µM (≈ 7.79 µg/mL). For the same compound, the MIC50 [4] was over 79.5 µM, the MIC50 [5] was 19.8 µM (≈ 7.79 µg/mL) and the MIC50 [6] was 19.8 µM (≈ 7.79 µg/mL). The MIC50 [7] was over 79.5 µM, the MIC50 [8] was 2.5 µM (≈ 0.984 µg/mL) and the MIC [9] was over 79.5 µM. The MIC [10] was 5 µM (≈ 1.97 µg/mL), the MIC [11] was over 79.5 µM and the MIC [12] was 1.2 µM (≈ 0.472 µg/mL). For the same compound, the MIC [13] was 9.9 µM (≈ 3.9 µg/mL).

Compound CC[C@H](C)C[C@H](C)CCCCCCCCC(=O)N[C@H]1C[C@@H](O)[C@@H](NCCN)NC(=O)[C@@H]2[C@@H](O)CCN2C(=O)[C@H]([C@H](O)CCN)NC(=O)[C@H]([C@H](O)[C@@H](O)c2ccc(O)cc2)NC(=O)[C@@H]2C[C@@H](O)CN2C(=O)[C@H]([C@@H](C)O)NC1=O [CASPOFUNGIN] has an MIC [1] of 0.8 µM (≈ 0.875 µg/mL), an MIC [2] of 0.2 µM (≈ 0.219 µg/mL) and an MIC ([3]; read-out: MIC100) of 0.05 µM (≈ 0.0547 µg/mL). The MIC [4] was 0.1 µM (≈ 0.109 µg/mL), the MIC ([5]; read-out: MIC100) was 0.1 µM (≈ 0.109 µg/mL) and the MIC ([6]; read-out: MIC100) was 0.2 µM (≈ 0.219 µg/mL). For the same compound, the MIC ([7]; read-out: MIC100) was 0.4 µM (≈ 0.437 µg/mL), the MIC [8] was 0.05 µM (≈ 0.0547 µg/mL) and the MIC [9] was 0.4 µM (≈ 0.437 µg/mL). The MIC [10] was 1.6 µM (≈ 1.75 µg/mL), the MIC [11] was over 25.8 µM and the MIC [12] was over 26 µM. The MIC [13] was over 25.8 µM.

C[C@@H](c1ncncc1F)[C@](O)(Cn1cncn1)c1ccc(F)cc1F [VORICONAZOLE] showed an MIC50 [2] of 11.2 µM (≈ 3.91 µg/mL), an MIC50 [3] of 5.6 µM (≈ 1.96 µg/mL) and an MIC50 [4] of 5.6 µM (≈ 1.96 µg/mL). It also gave an MIC50 [5] of 2.8 µM (≈ 0.978 µg/mL), an MIC50 [6] of 22.3 µM (≈ 7.79 µg/mL) and an MIC50 [7] of 5.6 µM (≈ 1.96 µg/mL). For the same compound, the MIC50 [8] was 0.17 µM (≈ 0.0594 µg/mL), the MIC50 [9] was 0.34 µM (≈ 0.119 µg/mL) and the MIC50 [10] was under 0.06 µM. For the same compound, the MIC50 [12] was 0.06 µM (≈ 0.021 µg/mL), the MIC50 [13] was 0.34 µM (≈ 0.119 µg/mL) and the Activity [14] was “Dose-dependent effect”.

CC(O)(Cn1cncn1)c1ccc(F)cc1F (stereo not drawn) gave an MIC [1] of over 131 µM, an MIC50 [2] of over 131 µM and an MIC50 [3] of over 131 µM. It also gave an MIC50 [4] of over 131 µM, an MIC50 [5] of over 131 µM and an MIC50 [6] of over 131 µM. It also gave an MIC50 [7] of 65.2 µM (≈ 15.6 µg/mL), an MIC50 [8] of over 131 µM and an MIC [9] of over 131 µM. It also gave an MIC [10] of 16.3 µM (≈ 3.9 µg/mL), an MIC [11] of over 131 µM and an MIC [12] of 131 µM (≈ 31.3 µg/mL). For the same compound, the MIC [13] was over 131 µM.

CCC(C)n1ncn(-c2ccc(N3CCN(c4ccc(OCC5COC(Cn6cncn6)(c6ccc(Cl)cc6Cl)O5)cc4)CC3)cc2)c1=O (stereo not drawn) [ITRACONAZOLE] showed an MIC50 [1] of 0.71 µM (≈ 0.501 µg/mL), an MIC50 [2] of over 88.6 µM and an MIC50 [3] of 11.1 µM (≈ 7.83 µg/mL). The MIC50 [4] was 44.4 µM (≈ 31.3 µg/mL), the MIC50 [5] was 44.4 µM (≈ 31.3 µg/mL) and the MIC50 [6] was 44.4 µM (≈ 31.3 µg/mL). The MIC50 [7] was 44.4 µM (≈ 31.3 µg/mL), the MIC50 [8] was 11.1 µM (≈ 7.83 µg/mL) and the MIC50 [9] was 0.68 µM (≈ 0.48 µg/mL). It also gave an MIC50 [10] of 0.17 µM (≈ 0.12 µg/mL), an MIC50 [11] of 0.68 µM (≈ 0.48 µg/mL) and an MIC50 [12] of 0.28 µM (≈ 0.198 µg/mL). It also gave an MIC50 [13] of 1.4 µM (≈ 0.988 µg/mL).

For CCCCCCC(O)(Cn1cncn1)c1cccc(F)c1 (stereo not drawn), the MIC [1] was over 107 µM, the MIC50 [2] was over 107 µM and the MIC50 [3] was 6.7 µM (≈ 1.95 µg/mL). The MIC50 [4] was 6.7 µM (≈ 1.95 µg/mL), the MIC50 [5] was 6.7 µM (≈ 1.95 µg/mL) and the MIC50 [6] was 3.3 µM (≈ 0.962 µg/mL). It also gave an MIC50 [7] of 107 µM (≈ 31.3 µg/mL), an MIC50 [8] of 26.8 µM (≈ 7.81 µg/mL) and an MIC [9] of 13.4 µM (≈ 3.9 µg/mL). It also gave an MIC [10] of 6.7 µM (≈ 1.95 µg/mL), an MIC [11] of over 107 µM and an MIC [12] of 13.4 µM (≈ 3.9 µg/mL). It also gave an MIC [13] of 107 µM (≈ 31.3 µg/mL).

Compound CC(O)(Cn1cncn1)c1ccc(Cl)cc1Cl (stereo not drawn) has an MIC [1] of over 115 µM, an MIC50 [2] of over 115 µM and an MIC50 [3] of 28.7 µM (≈ 7.81 µg/mL). The MIC50 [4] was 7.2 µM (≈ 1.96 µg/mL), the MIC50 [5] was over 115 µM and the MIC50 [6] was over 115 µM. It also gave an MIC50 [7] of over 115 µM, an MIC50 [8] of 14.3 µM (≈ 3.89 µg/mL) and an MIC [9] of 14.3 µM (≈ 3.89 µg/mL). For the same compound, the MIC [10] was 0.88 µM (≈ 0.239 µg/mL), the MIC [11] was over 115 µM and the MIC [12] was 7.2 µM (≈ 1.96 µg/mL). The MIC [13] was over 115 µM.
